Results reported in ChEMBL document CHEMBL4765345, “Design, synthesis, and biological evaluation of dual targeting inhibitors of histone deacetylase 6/8 and bromodomain BRPF1” (Eur J Med Chem, 2020).

Columns and labels:
Peregrin = biological target: T1, Peregrin (Homo sapiens, UniProt P55201); assay: Binding affinity to BRPF1 (unknown origin) by Isothermal titration calorimetry; conditions: read-out: Kd
T1 sequence (P55201 whole entry): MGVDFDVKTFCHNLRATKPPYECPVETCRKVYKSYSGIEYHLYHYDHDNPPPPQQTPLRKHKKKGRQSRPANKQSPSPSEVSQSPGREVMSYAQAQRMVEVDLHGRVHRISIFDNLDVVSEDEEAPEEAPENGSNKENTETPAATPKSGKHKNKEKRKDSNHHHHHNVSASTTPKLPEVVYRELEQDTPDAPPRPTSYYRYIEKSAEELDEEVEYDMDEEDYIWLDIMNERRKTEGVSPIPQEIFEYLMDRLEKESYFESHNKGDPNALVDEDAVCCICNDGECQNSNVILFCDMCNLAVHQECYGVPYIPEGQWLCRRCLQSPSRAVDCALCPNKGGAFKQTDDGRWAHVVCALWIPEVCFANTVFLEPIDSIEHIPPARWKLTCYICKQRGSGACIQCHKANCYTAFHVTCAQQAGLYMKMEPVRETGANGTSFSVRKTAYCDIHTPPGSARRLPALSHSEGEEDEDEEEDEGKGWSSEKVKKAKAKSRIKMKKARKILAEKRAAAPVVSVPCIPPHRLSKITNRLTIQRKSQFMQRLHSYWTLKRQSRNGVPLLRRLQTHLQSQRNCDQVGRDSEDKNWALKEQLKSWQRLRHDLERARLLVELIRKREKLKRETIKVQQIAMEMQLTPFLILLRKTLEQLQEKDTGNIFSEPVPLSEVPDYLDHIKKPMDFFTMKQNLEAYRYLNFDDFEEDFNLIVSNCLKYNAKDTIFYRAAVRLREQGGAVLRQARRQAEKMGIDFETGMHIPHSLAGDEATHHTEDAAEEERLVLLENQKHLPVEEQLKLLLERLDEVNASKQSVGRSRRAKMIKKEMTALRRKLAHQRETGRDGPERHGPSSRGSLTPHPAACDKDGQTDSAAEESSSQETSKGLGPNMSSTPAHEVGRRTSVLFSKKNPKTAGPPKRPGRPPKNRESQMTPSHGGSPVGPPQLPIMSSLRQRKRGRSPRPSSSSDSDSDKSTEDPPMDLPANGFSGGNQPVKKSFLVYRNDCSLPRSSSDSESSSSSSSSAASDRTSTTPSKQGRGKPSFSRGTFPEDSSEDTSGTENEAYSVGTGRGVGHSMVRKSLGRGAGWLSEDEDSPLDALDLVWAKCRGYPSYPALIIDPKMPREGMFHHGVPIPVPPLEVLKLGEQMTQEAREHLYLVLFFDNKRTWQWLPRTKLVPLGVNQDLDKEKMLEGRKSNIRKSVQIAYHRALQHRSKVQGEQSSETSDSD
How it was run: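 Isothermal titration calorimetry with recombinant BRPF1 (200–400 μM) in the injection syringe titrated into ligand (20–40 μM) in the sample cell. Kd was fitted from the titrations and reported with its P99 interval.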

[1] = biological target: T2, Protein deacetylase HDAC6 (Homo sapiens, UniProt Q9UBN7); assay: Inhibition of recombinant human HDAC6 using Z-(Ac)Lys-AMC as substrate after 90 mins by fluorescence based micro plate assay
T2 sequence (Q9UBN7 whole entry): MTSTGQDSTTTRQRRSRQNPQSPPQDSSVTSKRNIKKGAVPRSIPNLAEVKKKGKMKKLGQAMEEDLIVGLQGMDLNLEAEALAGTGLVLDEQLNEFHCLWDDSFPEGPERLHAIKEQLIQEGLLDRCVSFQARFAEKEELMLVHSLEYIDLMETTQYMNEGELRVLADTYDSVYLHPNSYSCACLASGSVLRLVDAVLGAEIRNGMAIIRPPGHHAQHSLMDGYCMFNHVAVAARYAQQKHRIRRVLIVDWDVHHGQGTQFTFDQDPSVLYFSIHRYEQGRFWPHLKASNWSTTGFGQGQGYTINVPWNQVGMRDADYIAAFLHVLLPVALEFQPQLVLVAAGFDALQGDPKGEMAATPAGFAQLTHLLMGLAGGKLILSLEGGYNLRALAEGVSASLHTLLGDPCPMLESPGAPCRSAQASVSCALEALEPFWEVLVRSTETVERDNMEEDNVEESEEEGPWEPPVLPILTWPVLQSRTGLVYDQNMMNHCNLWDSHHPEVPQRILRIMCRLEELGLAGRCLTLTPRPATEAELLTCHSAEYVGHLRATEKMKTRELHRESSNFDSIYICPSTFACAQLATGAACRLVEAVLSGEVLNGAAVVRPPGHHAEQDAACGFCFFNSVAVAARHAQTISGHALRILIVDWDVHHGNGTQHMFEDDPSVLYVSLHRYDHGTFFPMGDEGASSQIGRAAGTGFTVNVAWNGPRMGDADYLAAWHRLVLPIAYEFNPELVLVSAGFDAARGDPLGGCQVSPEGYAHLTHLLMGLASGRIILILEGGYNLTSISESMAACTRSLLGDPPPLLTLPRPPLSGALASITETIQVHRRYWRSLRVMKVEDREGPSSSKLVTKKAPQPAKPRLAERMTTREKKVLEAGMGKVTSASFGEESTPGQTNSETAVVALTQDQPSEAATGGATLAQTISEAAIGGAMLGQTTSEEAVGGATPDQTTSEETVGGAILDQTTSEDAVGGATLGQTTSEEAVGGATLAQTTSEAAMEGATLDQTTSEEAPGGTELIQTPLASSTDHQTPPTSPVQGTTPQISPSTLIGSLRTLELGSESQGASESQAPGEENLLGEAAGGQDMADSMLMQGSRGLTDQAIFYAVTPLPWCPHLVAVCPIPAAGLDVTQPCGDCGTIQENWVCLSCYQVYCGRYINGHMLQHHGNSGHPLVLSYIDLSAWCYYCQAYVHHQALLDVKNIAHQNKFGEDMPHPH
How it was run: (§1)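 Recombinant human HDAC1 or HDAC6 incubated 90 min at 37 °C with 10.5 μM ZMAL (Z-(Ac)Lys-AMC) and increasing inhibitor concentrations, using a homogeneous fluorescence assay. Fluorescence read at Ex 390/Em 460 nm.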

Histone deacetylase 8 = biological target: T3, Histone deacetylase 8 (Homo sapiens, UniProt Q9BY41); assay: Inhibition of human recombinant HDAC8 using H2N-Arg-His-Lys(Ac)-Lys(Ac)-AMC as substrate after 90 mins by fluorescence based micro plate assay
T3 sequence (Q9BY41 whole entry): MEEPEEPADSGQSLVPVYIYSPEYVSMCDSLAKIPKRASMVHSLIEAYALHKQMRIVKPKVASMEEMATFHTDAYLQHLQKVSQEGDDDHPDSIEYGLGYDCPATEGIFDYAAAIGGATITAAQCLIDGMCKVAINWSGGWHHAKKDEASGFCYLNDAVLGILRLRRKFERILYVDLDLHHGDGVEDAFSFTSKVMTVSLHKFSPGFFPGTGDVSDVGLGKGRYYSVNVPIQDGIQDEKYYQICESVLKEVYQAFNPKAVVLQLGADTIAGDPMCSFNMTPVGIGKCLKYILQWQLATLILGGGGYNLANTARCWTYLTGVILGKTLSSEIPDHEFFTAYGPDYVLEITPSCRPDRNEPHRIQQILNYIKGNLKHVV

Histone deacetylase 1 [2] = biological target: T4, Histone deacetylase 1 (Homo sapiens, UniProt Q13547); assay: Inhibition of recombinant human HDAC1 using Z-(Ac)Lys-AMC as substrate after 90 mins by fluorescence based micro plate assay; how it was run: as §1
T4 sequence (Q13547 whole entry): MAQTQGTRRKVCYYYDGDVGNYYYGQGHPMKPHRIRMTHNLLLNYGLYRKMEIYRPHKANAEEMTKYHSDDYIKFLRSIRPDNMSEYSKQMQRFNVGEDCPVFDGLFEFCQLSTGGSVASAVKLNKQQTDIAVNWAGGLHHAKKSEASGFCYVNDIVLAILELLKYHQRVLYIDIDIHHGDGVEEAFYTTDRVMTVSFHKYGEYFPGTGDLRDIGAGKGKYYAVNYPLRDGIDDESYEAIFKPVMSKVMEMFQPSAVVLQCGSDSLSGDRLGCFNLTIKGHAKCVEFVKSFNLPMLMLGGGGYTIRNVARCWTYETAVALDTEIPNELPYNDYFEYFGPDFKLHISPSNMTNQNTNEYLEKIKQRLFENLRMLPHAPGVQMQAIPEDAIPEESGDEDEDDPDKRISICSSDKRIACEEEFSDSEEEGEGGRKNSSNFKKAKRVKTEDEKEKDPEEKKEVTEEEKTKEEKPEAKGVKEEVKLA

THP-1 [3] = assay: Antiproliferative activity against human THP-1 assessed as reduction in cell growth at 20 uM by CellTiter-non radioactive cell proliferation assay; format: functional
THP-1 [4] = assay: Antiproliferative activity against human THP-1 assessed as reduction in cell growth at 100 uM by CellTiter-non radioactive cell proliferation assay; format: functional
THP-1 [5] = assay: Antiproliferative activity against human THP-1 assessed as reduction in cell growth at 1 uM by CellTiter-non radioactive cell proliferation assay; format: functional
HL-60 [6] = assay: Antiproliferative activity against human HL60 assessed as reduction in cell growth at 20 uM by CellTiter-non radioactive cell proliferation assay; format: functional
HL-60 [7] = assay: Antiproliferative activity against human HL60 assessed as reduction in cell growth at 100 uM by CellTiter-non radioactive cell proliferation assay; format: functional
HL-60 [8] = assay: Antiproliferative activity against human HL60 assessed as reduction in cell growth at 1 uM by CellTiter-non radioactive cell proliferation assay; format: functional
Histone deacetylase 1 [9] = biological target: T4, Histone deacetylase 1; assay: Inhibition of recombinant human HDAC1 at 10 uM using Z-(Ac)Lys-AMC as substrate after 90 mins by fluorescence based micro plate assay; how it was run: as §1
[10] = biological target: T5, Protein deacetylase HDAC6 (Homo sapiens) (UniProt Q9UBN7); assay: Inhibition of recombinant human HDAC6 at 1 uM using Z-(Ac)Lys-AMC as substrate after 90 mins by fluorescence based micro plate assay; how it was run: as §1
T5 sequence (whole entry): T2 sequence (Q9UBN7 whole entry)

HL-60 [11] = assay: Antiproliferative activity against human HL60 assessed as reduction in cell growth at 4 uM by CellTiter-non radioactive cell proliferation assay; format: functional
How it was run: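 HL60 cells plated at 5000 per well and given inhibitor or DMSO vehicle immediately. Compounds diluted from 200x DMSO stocks; three replicates per concentration. Growth read by CellTiter 96 Aqueous (MTS) assay. GI50 is the concentration cutting metabolically active cells by 50% versus DMSO control, taken from absorbance against log concentration.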

Histone deacetylase 1 [12] = biological target: T4, Histone deacetylase 1; assay: Inhibition of recombinant human HDAC1 at 1 uM using Z-(Ac)Lys-AMC as substrate after 90 mins by fluorescence based micro plate assay; how it was run: as §1
THP-1 [13] = assay: Antiproliferative activity against human THP-1 assessed as reduction in cell growth at 4 uM by CellTiter-non radioactive cell proliferation assay; format: functional
[14] = biological target: T5, Protein deacetylase HDAC6 (Homo sapiens); assay: Inhibition of recombinant human HDAC6 at 10 uM using Z-(Ac)Lys-AMC as substrate after 90 mins by fluorescence based micro plate assay; how it was run: as §1

| Compound | Kd (Peregrin) [µM] | IC50 [1] [µM] | IC50 (Histone deacetylase 8) [µM] | IC50 (Histone deacetylase 1 [2]) [µM] | inhibition at 20 µM (THP-1 [3]) [%] | inhibition at 100 µM (THP-1 [4]) [%] | inhibition at 1 µM (THP-1 [5]) [%] | inhibition at 20 µM (HL-60 [6]) [%] | inhibition at 100 µM (HL-60 [7]) [%] | inhibition at 1 µM (HL-60 [8]) [%] | inhibition (Histone deacetylase 1 [9]) [%] | inhibition [10] [%] | inhibition at 4 µM (HL-60 [11]) [%] | inhibition (Histone deacetylase 1 [12]) [%] | inhibition at 4 µM (THP-1 [13]) [%] | inhibition [14] [%] |
| --- | --- | --- | --- | --- | --- | --- | --- | --- | --- | --- | --- | --- | --- | --- | --- | --- |
| COc1ccc(C(=O)NO)cc1C(=O)Nc1ccc2c(c1)cc(C)c(=O)n2C | 0.857 | 0.709 | 0.065 | 6.9 |  |  |  |  |  |  |  |  |  |  |  |  |
| Cc1cc2cc(NS(=O)(=O)Cc3ccc(C(=O)NOCc4ccc(O)cc4)cc3)ccc2n(C)c1=O |  |  |  |  | 1 | 91 | 0 |  |  |  |  |  |  |  |  |  |
| COC(=O)c1ccc(CS(=O)(=O)Nc2ccc3c(c2)cc(C)c(=O)n3C)cc1 |  |  |  |  | 9 | 93 | 0 | 14 | 78 | 15 |  |  |  |  |  |  |
| COc1ccc(C(=O)NOCc2ccccc2)cc1S(=O)(=O)Nc1ccc2c(c1)cc(C)c(=O)n2C |  |  |  |  | 20 |  |  |  | 13 | 2 |  |  |  |  |  |  |
| Cc1cc2cc(NS(=O)(=O)c3cc(C(=O)NO)ccc3Cl)ccc2n(C)c1=O | 0.234 |  | 0.56 |  | 8 | 21 |  | 32 | 33 |  | 31 | 13 | 29 | 13 | 16 | 59 |
| COc1ccc(C(=O)NO)cc1CS(=O)(=O)Nc1ccc2c(c1)cc(C)c(=O)n2C |  |  | 0.158 |  | 0 | 0 | 0 | 0 | 0 |  | 29 | 14 | 0 | 4 |  | 63 |
| Cc1cc2cc(NCc3cc(C(=O)NO)ccc3Cl)ccc2n(C)c1=O |  |  | 3.19 |  |  |  |  |  |  |  | 20 | 28 |  |  |  | 84 |
| Cc1cc2cc(NC(=O)c3cc(C(=O)NO)ccc3Cl)ccc2n(C)c1=O |  |  | 0.113 |  |  |  |  |  |  |  |  |  |  |  |  |  |
| COC(=O)c1ccc(S(=O)(=O)Nc2ccc3c(c2)cc(C)c(=O)n3C)cc1 |  |  |  |  | 85 | 95 | 0 | 22 | 68 | 5 |  |  |  |  |  |  |
| COc1cc(C(=O)NO)ccc1CS(=O)(=O)Nc1ccc2c(c1)cc(C)c(=O)n2C | 1.58 |  | 0.231 |  | 0 |  |  | 0 | 0 |  | 29 | 15 | 0 | 11 |  | 46 |
| Cc1cc2cc(NS(=O)(=O)Cc3cccc(C(=O)NO)c3)ccc2n(C)c1=O |  |  | 0.465 |  | 0 | 0 | 0 | 0 | 0 |  | 26 | 3 | 0 | 2 |  | 33 |
| COc1ccc(C(=O)NOCc2ccc(OC(C)=O)cc2)cc1S(=O)(=O)Nc1ccc2c(c1)cc(C)c(=O)n2C |  |  |  |  | 3 | 27 |  | 0 | 95 | 0 |  |  |  |  |  |  |
| COc1ccc(C(=O)NO)cc1CNc1ccc2c(c1)cc(C)c(=O)n2C |  |  | 0.555 |  |  |  |  |  |  |  | 31 | 40 |  |  |  | 68 |
| Cc1cc2cc(NS(=O)(=O)c3ccc(C(=O)NO)cc3)ccc2n(C)c1=O | 0.175 | 0.344 | 0.908 | 0.797 |  | 78 | 0 | 6 | 34 | 3 |  |  |  |  |  |  |
